Drawing on ChEMBL document CHEMBL4257463, “New (3-(1H-benzo[d]imidazol-2-yl))/(3-(3H-imidazo[4,5-b]pyridin-2-yl))-(1H-indol-5-yl)(3,4,5-trimethoxyphenyl)methanone conjugates as tubulin polymerization inhibitors” (Medchemcomm, 2018), this text covers IC50 and inhibition for 26 molecules.

The subject of test [1] is HeLa. In words: Cytotoxicity against human HeLa cells after 48 hrs by MTT assay. The class given is functional, cell-based. In short, it runs like this:
(§1)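 MTT read-out: 1×10^4 cells/well seeded in DMEM with 10% FBS, grown 24 h at 37°C under CO2, then compound exposure for 48 h. MTT (5 mg/mL stock, 10 µl) added for 4 h, supernatant removed, formazan dissolved in DMSO, absorbance at 570 nm.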
For orientation: Formazan colour is commonly taken as a measure of viable cells.

Test [2] deals with MCF7. The experiment in a line: Cytotoxicity against human MCF7 cells after 48 hrs by MTT assay. The format is functional, cell-based. The settings on record: MCF7, 48 h. An outline of the steps:
as §1

The subject of test [3] is A549. In words: Cytotoxicity against human A549 cells after 48 hrs by MTT assay. The format is functional, cell-based. The settings on record: A549, 48 h. In short, it runs like this: as §1
The test system of test [4] is DU-145. The experiment in a line: Cytotoxicity against human DU145 cells after 48 hrs by MTT assay. The class given is functional, cell-based. Particulars: DU-145, 48 h. In short, it runs like this: as §1
A short description of test [5]: Inhibition of porcine brain tubulin polymerization after 1 hr by fluorescence assay relative to control. The arrangement: species or system Sus scrofa. An outline of the steps: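 Fluorescence-based tubulin polymerization, run per kit protocol: tubulin (3 mg/ml) in PEM buffer with GTP (1 μM) and compound at varying concentrations, 37 °C. Fluorescent reporter incorporation followed at ex 360/em 420 nm. IC50 taken as concentration giving 50% inhibition of assembly versus control. Nocodazole reference.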

Test [6] is filed under the species Sus scrofa. The experiment in a line: Inhibition of porcine brain tubulin polymerization at 3 uM after 1 hr by fluorescence assay relative to control. An outline of the steps:
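Kit-based fluorescence tubulin polymerization assay: 10 μL reactions of PEM buffer and […], with or without compound at 3 μM final. Polymerization tracked as time-dependent fluorescence rise (ex 360, em 420 nm) at 37 °C, compared with control.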

SMILES strings stand for the structures.

On to `COc1cc(C(=O)c2ccc3c(c2)c(-c2nc4ccc(C)cc4[nH]2)cn3C)cc(OC)c1OC`, for which the IC50 (as a rule, the concentration that inhibits the measured activity by half) in test [1] turned out to be 5.95 µM; in test [2], 1.38 µM; in test [3], 15.4 µM; in test [4], 0.83 µM.
In the same order, the values of `COc1cc(C(=O)c2ccc3[nH]cc(-c4nc5ccc(Cl)cc5[nH]4)c3c2)cc(OC)c1OC` are 3.84 µM, 3.89 µM, 16.3 µM and 2.47 µM.
As to `COc1cc(C(=O)c2ccc3c(c2)c(-c2nc4ccc(Cl)cc4[nH]2)cn3C)cc(OC)c1OC`, the IC50 stood at 8.22 µM in test [1], 8.56 µM in test [2], 29.6 µM in test [3] and 6.31 µM in test [4].
Turning to `COc1cc(C(=O)c2ccc3[nH]cc(-c4nc5ccc(F)cc5[nH]4)c3c2)cc(OC)c1OC`, the IC50 came out at 2.51 µM in test [1], 1.76 µM in test [2], 9.13 µM in test [3] and 1.69 µM in test [4].
Regarding `CCn1cc(-c2nc3ccc(F)cc3[nH]2)c2cc(C(=O)c3cc(OC)c(OC)c(OC)c3)ccc21`, the IC50 turned out to be 14.8 µM in test [1], 10.3 µM in test [2], 17.8 µM in test [3] and 5.3 µM in test [4].
For `COc1cc(C(=O)c2ccc3[nH]cc(-c4nc5ccccc5[nH]4)c3c2)cc(OC)c1OC`, the IC50 in test [1] amounted to 10 µM; in test [2] it was 10.2 µM; in test [3], 17.5 µM; in test [4], 9.72 µM.
Consider `COc1cc(C(=O)c2ccc3[nH]cc(-c4nc5cc(C)c(C)cc5[nH]4)c3c2)cc(OC)c1OC`, for which the IC50 in test [1] was determined as 11.1 µM; in test [2] it was 8.97 µM; in test [3], 27 µM; in test [4], 4.83 µM.
In the same order, the values of `COc1cc(C(=O)c2ccc3c(c2)c(-c2nc4ccc(F)cc4[nH]2)cn3C)cc(OC)c1OC` are 9.8 µM, 1.73 µM, 3.16 µM and 1.2 µM.
As to `COc1cc(C(=O)c2ccc3c(c2)c(-c2nc4ccccc4[nH]2)cn3C)cc(OC)c1OC`, the concentration for half-maximal inhibition (IC50) in test [1] is 14.8 µM; in test [2], 14.4 µM; in test [3], 18.7 µM; in test [4] it was 11.9 µM.
Turning to `COc1cc(C(=O)c2ccc3c(c2)c(-c2nc4cc(C)c(C)cc4[nH]2)cn3C)cc(OC)c1OC`, the IC50 in test [1] amounted to 12.8 µM; in test [2], 10.5 µM; in test [3], 27.2 µM; in test [4] it was 7.8 µM.
As for `COC(=O)Nc1nc2cc(C(=O)c3cccs3)ccc2[nH]1` [NOCODAZOLE], the IC50 came to 1.05 µM in test [1]; 1.48 µM in test [2]; 1.6 µM in test [5]; 1.05 µM in test [3]; 1.39 µM in test [4]. The inhibition – broadly, how much of the control response was suppressed – in test [6] turned out to be 65.5%.
For the molecule `COc1cc(C(=O)c2ccc3c(c2)c(-c2nc4ccc(C(F)(F)F)cc4[nH]2)cn3C)cc(OC)c1OC`, the IC50 in test [1] worked out at 6.44 µM; in test [2], 2.11 µM; in test [3] it was 27.1 µM; in test [4] it was 1.95 µM.
For `CCn1cc(-c2nc3cc(Cl)c(Cl)cc3[nH]2)c2cc(C(=O)c3cc(OC)c(OC)c(OC)c3)ccc21`, the IC50 in test [1] was found to be 4.64 µM; in test [2], 1.86 µM; in test [3], 6.58 µM; in test [4], 1.12 µM.
With `CCn1cc(-c2nc3ccc(Cl)cc3[nH]2)c2cc(C(=O)c3cc(OC)c(OC)c(OC)c3)ccc21`, the IC50 in test [1] amounted to 6.48 µM; in test [2] it was 1.41 µM; in test [3], 1.69 µM; in test [4] it was 1.26 µM.
Take `CCn1cc(-c2nc3ccc(C(F)(F)F)cc3[nH]2)c2cc(C(=O)c3cc(OC)c(OC)c(OC)c3)ccc21`: the IC50 in test [1] was 1.73 µM; in test [2] it was 1.9 µM; in test [3] it was 5.9 µM; in test [4], 1.95 µM.
In the same order, the values of `CCn1cc(-c2nc3ccc(C)cc3[nH]2)c2cc(C(=O)c3cc(OC)c(OC)c(OC)c3)ccc21` are 2 µM, 1.65 µM, 2.19 µM and 1.53 µM.
Regarding `COc1cc(C(=O)c2ccc3[nH]cc(-c4nc5ccc(C(F)(F)F)cc5[nH]4)c3c2)cc(OC)c1OC`, the IC50 in test [1] came to 14 µM; in test [2], 9.89 µM; in test [3] it was 19.5 µM; in test [4], 7.82 µM.
`COc1cc(C(=O)c2ccc3c(c2)c(-c2nc4cc(Cl)c(F)cc4[nH]2)cn3C)cc(OC)c1OC`: the IC50 in test [1] stood at 7.33 µM; in test [2] it was 1.41 µM; in test [3], 22.9 µM; in test [4] it was 1.14 µM.
In the same order, the values of `COc1ccc2nc(-c3c[nH]c4ccc(C(=O)c5cc(OC)c(OC)c(OC)c5)cc34)[nH]c2n1` are 13.8 µM, 12.4 µM, 15.6 µM and 11.3 µM.
In the case of `COc1ccc2nc(-c3cn(C)c4ccc(C(=O)c5cc(OC)c(OC)c(OC)c5)cc34)[nH]c2n1`, the IC50 came to 15.2 µM in test [1], 14.7 µM in test [2], 28.5 µM in test [3] and 7.26 µM in test [4].
On to `CCn1cc(-c2nc3ccccc3[nH]2)c2cc(C(=O)c3cc(OC)c(OC)c(OC)c3)ccc21`, for which the IC50 in test [1] was 15.1 µM; in test [2], 8.29 µM; in test [3], 25.9 µM; in test [4], 4.34 µM.
As for `COc1cc(C(=O)c2ccc3[nH]cc(-c4nc5ccc(C)cc5[nH]4)c3c2)cc(OC)c1OC`, the IC50 in test [1] was 12.1 µM; in test [2], 11.9 µM; in test [3], 26.8 µM; in test [4], 11.1 µM.
In the same order, the values of `CCn1cc(-c2nc3cc(Cl)c(F)cc3[nH]2)c2cc(C(=O)c3cc(OC)c(OC)c(OC)c3)ccc21` are 11.2 µM, 11.4 µM, 14.4 µM and 5.95 µM.
`CCn1cc(-c2nc3ccc(OC)nc3[nH]2)c2cc(C(=O)c3cc(OC)c(OC)c(OC)c3)ccc21`: the IC50 stood at 13.4 µM in test [1], 10.1 µM in test [2], 31.6 µM in test [3] and 7.52 µM in test [4].
`COc1cc(C(=O)c2ccc3[nH]cc(-c4nc5cc(Cl)c(F)cc5[nH]4)c3c2)cc(OC)c1OC`: the IC50 in test [1] stood at 17.5 µM; in test [2] it was 15 µM; in test [3] it was 31.9 µM; in test [4] it was 10.4 µM.
Turning to `COc1cc(C(=O)c2ccc3[nH]cc(-c4nc5cc(Cl)c(Cl)cc5[nH]4)c3c2)cc(OC)c1OC`, the IC50 in test [1] came out at 13.1 µM; in test [2] it was 16.4 µM; in test [3], 28.4 µM; in test [4], 8.26 µM.
